For orientation: IC50 means the concentration at which inhibition is half-maximal. One may read the half-life as the time needed for the level to fall by half in the phase considered. As a reminder, the EC50 is the concentration at which the effect is half-maximal.

Where only a bound is given, the exact number is not on record here.

Here are results for 1 compound from ChEMBL document CHEMBL1148625, “3-(1,1-dioxo-2H-(1,2,4)-benzothiadiazin-3-yl)-4-hydroxy-2(1H)-quinolinones, potent inhibitors of hepatitis C virus RNA-dependent RNA polymerase” (J Med Chem, 2006).

Series [1] concerns the target T1, RNA-directed RNA polymerase (Hepacivirus hominis, UniProt O39930). The series can be described thus: Inhibitory activity against HCV 2a NS5B RNA polymerase. On the set-up: species or system Hepatitis C virus genotype 2.
Series [2] can be described thus: Half life in Sprague-Dawley rat at 1.3 mg/kg, iv or 3.4 mg/kg, po. The format is ADME, organism-based. The note with it: in vivo. An outline of the steps:
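Single intravenous or oral doses given to Sprague-Dawley rats. Values are reported as means: Cmax (ng/mL), half-life (min), plasma clearance (mL/min/kg), steady-state volume of distribution (L/kg) and oral bioavailability F (%).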

The subject of series [3] is Hepatitis C virus. Nature of the series: Protein binding in Huh7 cells using HCV 1b replicon by a replicon cell assay in presence of HSA and alpha-acid glycoprotein. The format is functional, organism-based, Hepacivirus hominis. As to conditions: genotype 1b, Huh-7. Background: Replicon systems follow genome replication, usually without infectious particles.
In series [4] the test system is Hepatitis C virus. Nature of the series: Protein binding in Huh7 cells using HCV 1b replicon by a replicon cell assay in presence of alpha-acid glycoprotein. As to conditions: genotype 1b, Huh-7. The format is functional, organism-based, Hepacivirus hominis.
The target in another series is Cytochrome P450 2C9 (Homo sapiens, UniProt P11712). The series can be described thus: Inhibition of CYP2C9 isozyme. The format is ADME.
Series [5] concerns the target T1, RNA-directed RNA polymerase. Nature of the series: Inhibitory activity against HCV 1b NS5B RNA polymerase. On the set-up: species or system Hepatitis C virus subtype 1b. An outline of the steps: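 Scintillation proximity polymerase assay with HCV NS5B (genotype 1b, J4 strain, Δ21 construct) at 50 or 10 nM. The reaction used [α-33P]GTP and GTP with 5′-biotinylated oligo(rG13)/poly(rC) in 20 mM Tris-Cl pH 7.5 containing MgCl2, KCl, DTT and 0.05% BSA. It ran 2 h at 25 °C, was stopped with an equal volume of 100 mM EDTA, then captured on streptavidin FlashPlates and counted; n = 4.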

Series [6] is described as follows: Volume of distribution in Beagle dog at 0.8 mg/kg, iv or 4.0 mg/kg, po. Format: ADME, organism-based, Canis lupus familiaris. The note with it: in vivo, read-out: Vdss. An outline of the steps:
(§1)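 Single-dose study, with separate intravenous and oral administrations at the listed mg/kg. Plasma concentrations were followed over time, and mean values were derived for Cmax, T1/2, clearance (mL/min/kg), Vdss (L/kg) and oral bioavailability (%).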

Series [7] can be described thus: Clearance in cynomolgus monkey at 0.8 mg/kg, iv or 4.0 mg/kg, po. The format is ADME, organism-based, Macaca fascicularis. As to conditions: in vivo. An outline of the steps:
as §1

Series [8] concerns the target T2, Nuclear receptor subfamily 1 group I member 2 (Homo sapiens, UniProt O75469).
T2 sequence (O75469 whole entry): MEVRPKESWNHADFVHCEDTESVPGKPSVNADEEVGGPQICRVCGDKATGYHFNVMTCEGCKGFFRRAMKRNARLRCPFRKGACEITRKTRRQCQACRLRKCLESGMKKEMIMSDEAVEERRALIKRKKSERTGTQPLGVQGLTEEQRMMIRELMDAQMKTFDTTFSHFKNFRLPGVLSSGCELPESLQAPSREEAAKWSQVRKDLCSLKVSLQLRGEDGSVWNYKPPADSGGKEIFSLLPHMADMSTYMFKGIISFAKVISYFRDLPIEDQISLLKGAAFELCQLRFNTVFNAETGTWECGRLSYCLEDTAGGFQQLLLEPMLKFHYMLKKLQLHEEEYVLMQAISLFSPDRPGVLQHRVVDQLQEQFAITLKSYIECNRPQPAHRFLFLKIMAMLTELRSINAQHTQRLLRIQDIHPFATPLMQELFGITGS
The series can be described thus: Effect on PXR activity.

Series [9] can be described thus: Half life in cynomolgus monkey at 0.8 mg/kg, iv or 4.0 mg/kg, po. Format: ADME, organism-based, Macaca fascicularis. As to conditions: in vivo. An outline of the steps: as §1
Series [10] is described as follows: Volume of distribution in cynomolgus monkey at 0.8 mg/kg, iv or 4.0 mg/kg, po. Format: ADME, organism-based, Macaca fascicularis. The note with it: in vivo, read-out: Vdss. An outline of the steps:
as §1

T1 sequence (O39930 whole entry): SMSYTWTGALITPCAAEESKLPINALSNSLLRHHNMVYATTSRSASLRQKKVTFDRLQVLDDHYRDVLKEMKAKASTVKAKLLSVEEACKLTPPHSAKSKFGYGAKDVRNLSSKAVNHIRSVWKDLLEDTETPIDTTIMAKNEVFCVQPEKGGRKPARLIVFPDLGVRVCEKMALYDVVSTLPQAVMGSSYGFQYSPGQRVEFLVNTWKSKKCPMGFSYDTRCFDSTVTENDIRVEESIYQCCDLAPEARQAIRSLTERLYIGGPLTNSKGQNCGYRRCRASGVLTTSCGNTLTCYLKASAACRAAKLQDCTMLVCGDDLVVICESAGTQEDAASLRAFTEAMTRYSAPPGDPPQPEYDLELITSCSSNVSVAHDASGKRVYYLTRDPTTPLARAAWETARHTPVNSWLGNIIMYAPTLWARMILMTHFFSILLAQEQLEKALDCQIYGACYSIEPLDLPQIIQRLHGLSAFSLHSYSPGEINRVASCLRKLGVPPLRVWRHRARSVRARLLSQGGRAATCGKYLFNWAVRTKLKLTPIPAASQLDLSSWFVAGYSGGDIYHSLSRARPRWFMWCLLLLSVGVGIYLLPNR
Chain of Cytochrome P450 2C9 (P11712 whole entry): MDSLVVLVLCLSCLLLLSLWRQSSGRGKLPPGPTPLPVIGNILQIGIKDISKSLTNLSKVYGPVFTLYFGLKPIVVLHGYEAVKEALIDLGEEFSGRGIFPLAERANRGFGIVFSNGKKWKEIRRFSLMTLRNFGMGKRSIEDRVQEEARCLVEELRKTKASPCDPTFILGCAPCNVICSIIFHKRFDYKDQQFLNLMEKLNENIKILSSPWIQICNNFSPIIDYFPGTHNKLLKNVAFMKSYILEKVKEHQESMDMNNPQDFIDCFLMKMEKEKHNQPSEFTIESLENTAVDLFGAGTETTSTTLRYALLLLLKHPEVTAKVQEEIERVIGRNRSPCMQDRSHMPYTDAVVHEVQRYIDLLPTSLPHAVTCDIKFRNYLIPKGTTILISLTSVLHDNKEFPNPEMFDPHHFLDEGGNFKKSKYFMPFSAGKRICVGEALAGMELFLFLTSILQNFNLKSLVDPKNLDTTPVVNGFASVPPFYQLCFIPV

Regarding `O=c1c(C2=Nc3ccccc3S(=O)(=O)N2)c(O)c2cc(F)ccc2n1CCC1CC1`, the values for the IC50 (in series [1]; against Cytochrome P450 2C9; in [5]) were 13 nM, 1000 nM and 10 nM, respectively. Besides, the half-life in [2] stood at 3.04 h; in [9], 1.61 h. For the same compound, the results for the EC50 (in the series on Hepatitis C virus [3]; in the series on Hepatitis C virus [4]; in [8]) were greater than 20000 nM, 180 nM and 5300 nM, respectively. The Vd in series [6] was determined as 0.15 L/kg; in [10] it was 0.11 L/kg. In series [7], the clearance amounted to 0.76 mL/min/kg.
